One assay deals with Shigella dysenteriae. The experiment in a line: Antimicrobial activity against Shigella dysenteriae by twofold serial broth microdilution assay. It counts as functional. On the technique in general: In broth dilution the organism is exposed to a series of concentrations in liquid medium.
For another assay, the system named is Pseudomonas aeruginosa. The experiment in a line: Antimicrobial activity against Pseudomonas aeruginosa by twofold serial broth microdilution assay. It counts as functional. The method, boiled down: (§1)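 Twofold serial broth microdilution in sterile Mueller-Hinton broth, over 500 µg/ml to 7.8 µg/ml. Samples were added as solutions in Me₂CO or MeOH, with solvent blanks included. After 24 h at 37°, MIC was taken as the lowest concentration that inhibited growth.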

A further assay concerns Escherichia coli. The experiment in a line: Antimicrobial activity against Escherichia coli by twofold serial broth microdilution assay. It counts as functional. The method, boiled down: as §1
A further assay deals with Staphylococcus aureus. The experiment in a line: Antimicrobial activity against Staphylococcus aureus by twofold serial broth microdilution assay. It counts as functional. The method, boiled down: as §1
A further assay concerns Salmonella typhimurium. The experiment in a line: Antimicrobial activity against Salmonella Typhimurium by twofold serial broth microdilution assay. Type of assay: functional, Salmonella enterica subsp. enterica serovar Typhimurium. As to conditions: Salmonella enterica. The method, boiled down: as §1
Another assay has as its system Enterococcus faecalis. The experiment in a line: Antimicrobial activity against Streptococcus faecalis by twofold serial broth microdilution assay. It counts as functional. In a few lines: as §1
Another assay concerns Candida albicans. The experiment in a line: Antimicrobial activity against Candida albicans by twofold serial broth microdilution assay. Type of assay: functional. In a few lines:
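Samples were added as Me₂CO or MeOH solutions, with solvent blanks. Incubation was 24 h at 37°. MIC was the lowest concentration preventing visible growth of the organism.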

The subject of a further assay is Vibrio cholerae. The experiment in a line: Antimicrobial activity against Vibrio cholerae by twofold serial broth microdilution assay. Type of assay: functional.

In brackets after ≈: the same amount, converted by molar mass. Bounds are passed on as bounds.

These results are taken from ChEMBL document CHEMBL1159207, “Structure and antimicrobial activity of diterpenes from the roots of Plectranthus hereroensis” (1994).

As a reminder, the MIC is the lowest concentration that inhibits growth of the organism.

With `CC(C)C1=C(O)C(=O)C2=C(C1=O)[C@H](O)C[C@H]1C(C)(C)CCC[C@]21C` [HORMINONE], the MIC in the assay with Shigella dysenteriae is no less than 500 mg/L; against Pseudomonas aeruginosa, 250 mg/L (≈ 752 µM); with Escherichia coli, no less than 500 mg/L; in the assay on Staphylococcus aureus, 7.8 mg/L (≈ 23.5 µM); in the assay on Salmonella typhimurium it was no less than 500 mg/L; in the assay on Enterococcus faecalis, no less than 500 mg/L. The MIC was determined as 250 mg/L (≈ 752 µM) in the assay with Candida albicans and 7.8 mg/L (≈ 23.5 µM) in the assay with Vibrio cholerae.
`C=CCC1=C(O)C(=O)C2=C(C1=O)[C@H](O)C[C@H]1C(C)(C)CCC[C@]21C`: the MIC with Shigella dysenteriae is no less than 500 mg/L; against Pseudomonas aeruginosa, 250 mg/L (≈ 757 µM); in the assay on Escherichia coli, no less than 500 mg/L; in the assay with Salmonella typhimurium, no less than 500 mg/L; in the assay with Enterococcus faecalis, no less than 500 mg/L; in the assay on Candida albicans, 125 mg/L (≈ 378 µM).
